High-throughput results (PubChem)
LMPTP block – LMPTP (human) inhibition. inhibition, % at 20 µM. recombinant LMPTP-A, OMFP fluorogenic substrate, fluorescence intensity. P24666. actives 0.22% (n = 360,000);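 active = compounds that cut the enzyme signal by at least half of the control window in the single-dose screen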;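 note: plate controls were DMSO wells with enzyme plus substrate for no effect and substrate without enzyme for full effect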
Target sequence (P24666 whole entry, looked up): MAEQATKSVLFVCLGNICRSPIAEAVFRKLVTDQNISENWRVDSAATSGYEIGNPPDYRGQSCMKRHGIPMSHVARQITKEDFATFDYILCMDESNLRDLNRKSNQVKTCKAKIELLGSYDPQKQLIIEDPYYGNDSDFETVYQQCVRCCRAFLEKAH
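Assay system: LMPTP-A phosphatase enzyme | Input: 0.625 nM enzyme | Also added: Fluorogenic phosphatase substrate OMFP at 400 µM final | Compound dosing: One test concentration per compound, 20 µM, with 3% DMSO overall | Schedule: 50 min enzyme reaction at room temperature, protected from light | Signal: Fluorescence intensity | Benchmarks: no-enzyme and uninhibited controls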
DNMT1 inh – inhibitors of human DNMT1 | P26358 | AID 588458 | inhibition (reported as % activation of signal), % at 10 µM | DNMT1 molecular beacon, Hinp1I cleavage, fluorescence | actives 0.83% (n = 360,000); in the data active = inhibition above about 50%
Scp1 inh – Scp-1 (human) phosphatase inhibition; Q9GZU7; Recombinant Scp1, phosphopeptide, malachite green phosphate absorbance; inhibition, % at 20 µM; actives 0.88% (n = 340,000);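 active = inhibition above about 50% at 20 µM, limit read from the data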;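 note: plate controls were DMSO wells with enzyme for no effect and wells lacking enzyme for full effect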
Target sequence (Q9GZU7 76-261 limits assumed): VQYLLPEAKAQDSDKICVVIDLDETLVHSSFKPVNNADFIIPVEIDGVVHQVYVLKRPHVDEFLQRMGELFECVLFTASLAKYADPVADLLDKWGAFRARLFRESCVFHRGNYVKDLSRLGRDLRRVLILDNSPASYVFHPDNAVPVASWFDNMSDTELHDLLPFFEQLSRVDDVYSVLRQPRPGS
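System: SCP-1 catalytic domain; Reagent: Phospho 17-mer peptide substrate; Doses: one concentration, 20 µM, with 1.0% DMSO; Incubation: 45 min room-temperature reaction, 5 min colour, 30 min stabiliser; Signal: Phosphate-binding colour reagent, absorbance read at 630 nm.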
SUMO1 PPI mod – SUMO1-SIM interaction modulation | P63165 | SUMO1 binding to a labelled peptide, TR-FRET, 1 h | inhibition, % at 20 µM | actives 0.33% (n = 360,000); in the data active = inhibition above about 37%
Target sequence (P63165 whole entry, looked up): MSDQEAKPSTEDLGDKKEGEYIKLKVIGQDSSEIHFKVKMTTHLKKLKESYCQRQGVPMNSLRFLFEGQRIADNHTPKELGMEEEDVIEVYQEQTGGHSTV
STEP block – blocks human striatal-enriched tyrosine phosphatase; P54829; recombinant STEP, OMFP fluorogenic substrate, fluorescence; inhibition, % at 20 µM; actives 0.25% (n = 360,000); AID 588621;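 active = inhibition at 20 µM, scaled per plate between control wells, above about 37%, limit read from the data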;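 note: 0% = DMSO with enzyme and substrate and 100% = substrate only without enzyme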
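System: isolated STEP enzyme; schedule: 20 min enzyme reaction at room temperature, protected from light; medium: Bis-Tris buffer pH 6.0, 2.5 mM DTT, 0.005% Tween 20; signal: fluorescence, 480/540 nm; dosing: single compound dose of 20 µM, 1% DMSO final; also added: OMFP substrate, 25 µM final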
Scp1 confirm – confirmation of human Scp-1 phosphatase inhibitors. shares compounds with Scp1 inh. recombinant SCP-1 catalytic domain, phosphate release, malachite green absorbance. inhibition, % at 20 µM. actives 61% (n = 2,500). AID 540281;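 note: plate controls were DMSO with enzyme for no effect and buffer wells lacking enzyme for full effect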
MG interference – counter-screen for Scp-1 inhibitors: colorimetric interference; 2,500 tested, under 10 active; apparent inhibition (interference), % at 20 µM; AID 540313; Colorimetric interference counterscreen, malachite green absorbance 630 nm; shares compounds with Scp1 inh;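 note: compounds added after enzyme reaction finished so only phosphate colour detection is probed; plate controls were DMSO wells with completed Scp-1 reaction for no effect and substrate wells lacking enzyme for full effect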
Scp1 DSF – binds human Scp-1, shifting its melting temperature; shares compounds with Scp1 inh; Recombinant SCP1, Sypro Orange thermal shift Tm; thermal shift relative to vanadate control, % at 40 µM; actives 25% (n = 1,500); AID 540329;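 active = substances whose mean melting-temperature shift, as a percentage of the reference inhibitor's shift, reaches about 5.3%, limit read from the data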;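 note: 0% = Tm of DMSO wells and 100% = Tm with sodium orthovanadate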
DNMT1 interf DR – shows spectral interference in the DNMT1 beacon assay; molecular beacon fluorescence, spectral interference counter-screen; shares compounds with DNMT1 inh; IC50, µM; 200 tested, under 10 active; call rule not given here
DNMT1 inh conf – DNMT1 inhibition confirmation, single concentration; shares compounds with DNMT1 inh; DNMT1 molecular beacon HinP1I cleavage, fluorescence; inhibition, % at 10 µM; actives 8% (n = 2,300);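 active = average inhibition of at least 30% in the single-concentration confirmation test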
Beacon interf – beacon fluorescence artifact counter-screen. shares compounds with DNMT1 inh. DNMT1 molecular beacon spectral interference counterscreen, fluorescence 485/520. activation (fluorescence interference), % at 10 µM. actives 1% (n = 2,300). AID 602387;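 active = activation of at least 30% at 10 µM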;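 note: DNMT1 catalytic domain with a HinP1I cleavage step and a FAM/dabcyl DNA beacon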
* marks the source's active call; other numbers are inactive results. The list is not random: actives were taken first. Their share in the collection is about 1.8%.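 Rule for the calls, unless noted: active = inhibition of at least 30% at 20 µM; inactive = the rest.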

Results for COC(=O)c1cccc(N2CCCC2=O)c1 ?
LMPTP block: -2; DNMT1 inh: 0; Scp1 inh: 1; SUMO1 PPI mod: 3; STEP block: -1

How did CCOC(=O)c1cc(-c2ccc(N3CCOCC3)cc2)nn1-c1ccccc1C(=O)O do in these assays?
LMPTP block: 58*; DNMT1 inh: 94*; Scp1 inh: 80*; SUMO1 PPI mod: 106*; STEP block: 96*; Scp1 confirm: 64*; MG interference: -15; Scp1 DSF: -13; DNMT1 interf DR: >99; DNMT1 inh conf: 35*; Beacon interf: -4

What do the screens show for `CCOc1ccccc1C(O)C1=CC(=O)c2ccccc2C1=O` (configuration not stated)?
LMPTP block: 27; DNMT1 inh: 96*; Scp1 inh: 75*; SUMO1 PPI mod: 9; STEP block: 2; Scp1 confirm: 54*; MG interference: -19; Scp1 DSF: 14*; DNMT1 inh conf: 11; Beacon interf: -3

What do the screens show for `Cc1ccc(NC(=O)C2CCCN2S(=O)(=O)c2ccc3c(c2)n(C)c(=O)c(=O)n3C)c(C)c1` (configuration not stated)?
LMPTP block: 0; DNMT1 inh: 0; Scp1 inh: -12; SUMO1 PPI mod: 4; STEP block: -2; Scp1 confirm: -10; MG interference: -11

What do the screens show for `COc1cc(/C=N/NC(=O)CC2C(=O)NN=C2C)ccc1O` (configuration not stated)?
LMPTP block: -3; DNMT1 inh: -4; Scp1 inh: -16; SUMO1 PPI mod: -2; STEP block: 0; Scp1 confirm: -19; MG interference: -18

How did CC1C(=O)N2CCCc3cc(S(=O)(=O)N4CCN(c5cccc(Cl)c5)CC4)cc1c32 (configuration not stated) do in these assays?
LMPTP block: 4; DNMT1 inh: -1; Scp1 inh: -6; SUMO1 PPI mod: 4; STEP block: 2

Results for O=C(CCC(=O)Nc1cccc(Cl)c1)N/N=C/c1cc([N+](=O)[O-])ccc1O ?
LMPTP block: 0; DNMT1 inh: -1; Scp1 inh: 3; SUMO1 PPI mod: -3; STEP block: 2

How did O=C(CC(O)c1ccccc1)Nc1ccccn1 (configuration not stated) do in these assays?
LMPTP block: -1; DNMT1 inh: 0; Scp1 inh: 2; SUMO1 PPI mod: -2; STEP block: -2

Results for O=C(COC(=O)c1cccs1)NCc1ccco1 ?
LMPTP block: 4; DNMT1 inh: 73*; Scp1 inh: 97*; SUMO1 PPI mod: 5; STEP block: 3; Scp1 confirm: 64*; MG interference: -17; Scp1 DSF: 5; DNMT1 inh conf: 3; Beacon interf: 7

Results for COc1ccc(-c2csc(NC(=O)CSc3nc(C)nc4sc(C(=O)O)c(C)c34)n2)cc1 ?
LMPTP block: 3; DNMT1 inh: 81*; Scp1 inh: 87*; SUMO1 PPI mod: 22; STEP block: 0; Scp1 confirm: 64*; MG interference: -13; Scp1 DSF: 10*; DNMT1 interf DR: >99; DNMT1 inh conf: 62*; Beacon interf: 5

How did Cc1cc(S(=O)(=O)Nc2ccc(C(=O)NCC(c3ccco3)N(C)C)cc2)ccc1F (configuration not stated) do in these assays?
LMPTP block: -1; DNMT1 inh: 3; Scp1 inh: -3; SUMO1 PPI mod: -2; STEP block: -3

How did CCOc1ccc(CCNC(=O)c2cc(C)nn2-c2ccccc2)cc1 do in these assays?
LMPTP block: 1; DNMT1 inh: -4; Scp1 inh: -2; SUMO1 PPI mod: -1; STEP block: -3

Results for Cc1ccc([N+](=O)[O-])cc1NC(=O)Cc1cccs1 ?
LMPTP block: 26; DNMT1 inh: 81*; Scp1 inh: 67*; SUMO1 PPI mod: -12; STEP block: 0; Scp1 confirm: 60*; MG interference: -22; Scp1 DSF: 5.9*; DNMT1 inh conf: 8; Beacon interf: 2

What do the screens show for `CN(C(=O)c1cc2c(=O)n3ccccc3nc2n1C)C1CCCCC1`?
LMPTP block: 1; DNMT1 inh: 2; Scp1 inh: 80*; SUMO1 PPI mod: -24; STEP block: 1; Scp1 confirm: -17; MG interference: -14

Results for COc1cc(O)c(C(C)=O)c(CC(=O)O)c1 ?
LMPTP block: 1; DNMT1 inh: 50*; Scp1 inh: 64*; SUMO1 PPI mod: 4; STEP block: 1; Scp1 confirm: 49*; MG interference: -12; Scp1 DSF: 9.4*; DNMT1 inh conf: 10; Beacon interf: -1

How did Nc1ncnc2c1ncn2[C@@H]1O[C@H](CNCc2c(OCc3ccccc3F)ccc3ccccc23)[C@@H](O)[C@H]1O do in these assays?
LMPTP block: 0; DNMT1 inh: 1; Scp1 inh: 4; SUMO1 PPI mod: -27; STEP block: 0

What do the screens show for `C=CCn1c(SCC(=O)NCCCC)nc2scc(-c3ccco3)c2c1=O`?
LMPTP block: 16; DNMT1 inh: 100*; Scp1 inh: 73*; SUMO1 PPI mod: 10; STEP block: 3; Scp1 confirm: 69*; MG interference: -16; Scp1 DSF: -3; DNMT1 inh conf: 2; Beacon interf: 1

How did CCNc1nc(-c2cc(C)n(Cc3ccco3)c2C)cs1 do in these assays?
LMPTP block: 3; DNMT1 inh: -27; Scp1 inh: -4; SUMO1 PPI mod: -1; STEP block: 0

How did COc1ccccc1NC(=O)COC(=O)c1cc2c(s1)CCC2 do in these assays?
LMPTP block: 27; DNMT1 inh: 94*; Scp1 inh: 66*; SUMO1 PPI mod: 11; STEP block: 40; Scp1 confirm: 73*; MG interference: -4; Scp1 DSF: 0; DNMT1 inh conf: 2; Beacon interf: 14
